Measured values: ChEMBL document CHEMBL1139961, “Synthesis and evaluation of isoxazole derivatives as lysophosphatidic acid (LPA) antagonists” (Bioorg Med Chem Lett, 2007)

Legend:
[1] = target: Lysophosphatidic acid receptor 1 (Homo sapiens, UniProt Q92633); test: Antagonist activity at human recombinant LPA1 receptor expressed in CHOK1 cells assessed as inhibition of lysophosphatidic acid-induced intracellular calcium influx; assay type: functional, cell-based, CHO-K1
Outline: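 LPA1-transfected CHO-K1 cells grown in aMEM/F12 with 400 µg/ml Zeocin and 7% FBS. Loaded with Fluo-3 AM in 20 mM Hepes/HBSS/2.5 mM probenecid, 1 h, 37 °C. Washed, resuspended with 0.1% BSA, 24,000 cells/well. FLIPR fluorescence (ex 488/em 540 nm) read before and after compound addition, with or without 1 µM LPA. IC50 is the mean of at least two runs.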

[2] = target: Lysophosphatidic acid receptor 1 (Rattus norvegicus, UniProt P61794); test: Antagonist activity at LPA1 receptor in rat hepatic stellate cells assessed as inhibition of lysophosphatidic acid-induced intracellular calcium influx; assay type: functional, cell-based
Outline: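 Stellate cells isolated from male Wistar rat liver, seeded overnight at 24,000 cells/well. Loaded with 4 µM Fluo-3 AM in buffer (0.1% BSA, 20 mM Hepes, HBSS, 2.5 mM probenecid), 37 °C, 1 h, then FLIPR Ca2+ read. Test substance added with LPA at 5 µM final. LPA without compound = 100%, no LPA = 0%. IC50 is the mean of at least two runs.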

Lysophosphatidic acid receptor 1 (Rattus norvegicus, UniProt P61794), sequence (P61794 whole entry): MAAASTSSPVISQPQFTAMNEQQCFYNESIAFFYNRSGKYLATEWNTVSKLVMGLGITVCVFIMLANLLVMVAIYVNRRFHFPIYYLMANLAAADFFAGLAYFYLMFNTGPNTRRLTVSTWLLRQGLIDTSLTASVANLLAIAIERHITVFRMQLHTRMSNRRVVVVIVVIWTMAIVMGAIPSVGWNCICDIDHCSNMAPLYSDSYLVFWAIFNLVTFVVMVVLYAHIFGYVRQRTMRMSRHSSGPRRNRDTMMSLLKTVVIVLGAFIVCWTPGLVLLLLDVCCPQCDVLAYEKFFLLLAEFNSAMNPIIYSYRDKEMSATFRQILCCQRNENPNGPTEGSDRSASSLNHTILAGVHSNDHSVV
Lysophosphatidic acid receptor 1 (Homo sapiens, UniProt Q92633), sequence (Q92633 whole entry): as the sequence (P61794 whole entry) above, with A4I, S8I, Q22P, Y40H, V61I, D193E, H194N, V269I, N331S, N335T counted along it

IC50 [1] | IC50 [2] | Compound
> 40000 nM | > 20000 nM | CC(OC(=O)Nc1ccccc1-c1ccc(CSCCC(=O)O)cc1)c1ccccc1Cl (centres undefined)
200 nM | 72 nM | CC(OC(=O)Nc1conc1-c1ccc(CCCCC(=O)O)cc1)c1ccccc1Cl (centres undefined)
370 nM | 120 nM | CC(OC(=O)Nc1conc1-c1ccc(CCC(C)(C)CC(=O)O)cc1)c1ccccc1Cl (centres undefined)
140 nM | 73 nM | CC(OC(=O)Nc1conc1-c1ccc(NC(=O)CCC(=O)O)cc1)c1ccccc1Cl (centres undefined)
130 nM | 100 nM | CC(OC(=O)Nc1conc1-c1ccc(CCSCC(=O)O)cc1)c1ccccc1Cl (centres undefined)
170 nM | 56 nM | CC(OC(=O)Nc1conc1-c1ccc(CSCCC(=O)O)cc1)C1=C(Cl)CCCC1 (centres undefined)

Second part, the molecule before the results:

Compound | IC50 [1] | IC50 [2]
CC(OC(=O)Nc1conc1-c1ccc(CSCCS(=O)(=O)O)cc1)c1ccccc1Cl (centres undefined) | 430 nM | 74 nM
CC(OC(=O)Nc1cnoc1-c1ccc(CSCCC(=O)O)cc1)c1ccccc1Cl (centres undefined) | 260 nM | 81 nM
CC(OC(=O)Nc1conc1-c1ccc(CSCCC(=O)O)cc1)c1ccccc1Cl (centres undefined) | 220 nM | 49 nM
CC(OC(=O)Nc1conc1-c1ccc(CSCCC(=O)O)cc1)C1=C(Cl)CCC1 (centres undefined) | 130 nM | 29 nM
Cc1noc(-c2ccc(CSCCC(=O)O)cc2)c1NC(=O)OC(C)c1ccccc1Cl (centres undefined) | 510 nM | 160 nM
CC(OC(=O)Nc1conc1-c1ccc(CS(=O)(=O)CCC(=O)O)cc1)c1ccccc1Cl (centres undefined) | 280 nM | 110 nM
